ChEMBL document CHEMBL1130054, “Non-peptide glycoprotein IIb/IIIa inhibitors. 17. Design and synthesis of orally active, long-acting non-peptide fibrinogen receptor antagonists” (J Med Chem, 1997)

Assays:
[1] = target: T1, Integrin alpha-IIb/beta-3 (Homo sapiens, UniProt P05106+P08514); assay: Displacement of [125I]L-692884 from purified Fibrinogen Receptor activated by coating onto yttrium silicate; assay type: protein-complex assay
How it was run: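 Purified human GPIIb/IIIa activated by coating on yttrium silicate SPA beads (~0.3 nM) with ~0.3 nM [125I]L-692,884 in 20 mM HEPES, 0.15 M NaCl, pH 7.5, at room temperature. Competitor was tested over a wide concentration range. After equilibration, bound CPM was fitted by nonlinear least squares with a Hill slope to give ED50.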

Homo sapiens [2] = assay: Inhibition of ADP induced platelet aggregation 75 minutes after administration of 10 ug/kg by gastric lavage; assay type: functional; conditions: 1.25 h
How it was run: (§1)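 Conscious mongrel dogs dosed by gastric lavage with aqueous solution (5 mL, sterile water vehicle); citrated blood at baseline and 20–480 min. PRP (2 × 10⁸ platelets/mL, 37 °C, stirred) aggregated with 10 μM ADP + 1 μM epinephrine; light transmittance; percent inhibition vs pretreatment response. n = 4 or 8.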

[3] = target: T1, Integrin alpha-IIb/beta-3; assay: Displacement of L-736,622 from purified resting Fibrinogen Receptor; assay type: protein-complex assay
How it was run: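 Human platelet GPIIb/IIIa, unactivated form from Sephacryl S-300HR (typically 600 nM), in Triton X-100 buffer pH 7.4 with Ca²⁺/Mg²⁺. Used 1 μM fluorescent ligand L-736,622 at room temperature, read by fluorescence displacement. KD was calculated using 3.7 nM as the probe KD.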

Integrin alpha-5/beta-1 = Integrin alpha-5/beta-1 (Homo sapiens, UniProt P05556+P08648); assay: Inhibition of human umbilical vein endothelial cells (HUVEC) attachment to fibronectin; assay type: functional, cell-based
Sequence of Integrin alpha-5/beta-1 (P05556 21-798 limits assumed): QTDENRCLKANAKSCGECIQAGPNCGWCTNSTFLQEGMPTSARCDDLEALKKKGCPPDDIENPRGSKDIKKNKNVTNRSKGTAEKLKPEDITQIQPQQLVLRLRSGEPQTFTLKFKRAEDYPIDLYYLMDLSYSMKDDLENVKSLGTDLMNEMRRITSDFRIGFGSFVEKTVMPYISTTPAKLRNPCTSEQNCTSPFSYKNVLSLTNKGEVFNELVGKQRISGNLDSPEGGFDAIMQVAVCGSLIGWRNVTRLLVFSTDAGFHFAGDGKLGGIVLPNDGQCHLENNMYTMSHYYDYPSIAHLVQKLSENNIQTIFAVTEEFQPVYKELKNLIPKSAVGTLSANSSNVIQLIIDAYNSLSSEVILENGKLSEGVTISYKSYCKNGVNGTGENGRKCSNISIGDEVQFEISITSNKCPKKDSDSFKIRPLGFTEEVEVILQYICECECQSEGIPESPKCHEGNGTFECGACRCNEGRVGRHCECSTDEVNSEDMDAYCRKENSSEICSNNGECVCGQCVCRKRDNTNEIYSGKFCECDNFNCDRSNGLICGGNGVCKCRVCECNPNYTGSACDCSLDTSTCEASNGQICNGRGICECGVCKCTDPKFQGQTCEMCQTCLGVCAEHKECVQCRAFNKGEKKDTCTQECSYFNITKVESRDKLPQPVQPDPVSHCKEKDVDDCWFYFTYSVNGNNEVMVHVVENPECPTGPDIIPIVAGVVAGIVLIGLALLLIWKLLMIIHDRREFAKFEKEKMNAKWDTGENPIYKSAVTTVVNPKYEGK
Sequence of Integrin alpha-5/beta-1 (P08648 42-894 limits assumed): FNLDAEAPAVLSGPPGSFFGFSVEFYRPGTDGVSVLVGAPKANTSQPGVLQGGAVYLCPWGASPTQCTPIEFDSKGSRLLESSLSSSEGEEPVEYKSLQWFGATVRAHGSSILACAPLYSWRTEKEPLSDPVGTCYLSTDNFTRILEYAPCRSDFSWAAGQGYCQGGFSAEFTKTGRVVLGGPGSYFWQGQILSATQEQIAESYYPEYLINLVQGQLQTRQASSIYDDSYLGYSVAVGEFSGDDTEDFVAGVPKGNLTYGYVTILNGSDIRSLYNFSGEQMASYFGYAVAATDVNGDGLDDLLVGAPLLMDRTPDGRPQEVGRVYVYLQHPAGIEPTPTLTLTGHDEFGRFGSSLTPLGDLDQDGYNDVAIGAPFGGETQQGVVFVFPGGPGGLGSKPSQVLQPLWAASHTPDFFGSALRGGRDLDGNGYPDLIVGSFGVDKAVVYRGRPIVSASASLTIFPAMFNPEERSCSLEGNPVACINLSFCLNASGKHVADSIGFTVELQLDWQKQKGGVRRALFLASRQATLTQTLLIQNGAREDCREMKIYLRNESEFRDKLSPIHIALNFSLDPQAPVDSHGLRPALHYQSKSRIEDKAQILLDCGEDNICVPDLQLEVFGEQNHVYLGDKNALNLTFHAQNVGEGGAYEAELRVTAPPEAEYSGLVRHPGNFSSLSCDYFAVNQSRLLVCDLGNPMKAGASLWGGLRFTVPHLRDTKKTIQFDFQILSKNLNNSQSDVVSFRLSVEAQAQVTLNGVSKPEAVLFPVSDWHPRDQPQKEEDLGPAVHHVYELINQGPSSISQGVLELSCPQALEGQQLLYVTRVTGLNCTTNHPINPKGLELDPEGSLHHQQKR
Sequence of Integrin alpha-5/beta-1 (P08648 895-1049 limits assumed): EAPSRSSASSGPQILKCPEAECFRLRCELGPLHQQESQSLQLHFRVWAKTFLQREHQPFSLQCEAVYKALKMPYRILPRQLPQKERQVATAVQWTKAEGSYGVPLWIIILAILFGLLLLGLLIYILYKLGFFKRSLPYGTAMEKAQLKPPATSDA

Homo sapiens [4] = organism: Homo sapiens; assay: Inhibition of aggregation of human gel-filtered platelets was measured by light transmittance method.; assay type: functional
How it was run: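 Human gel-filtered platelets, 2 × 10⁸/mL, with 0.1 mg/mL human fibrinogen and 1 mM CaCl₂ at 37 °C. Aggregation was started with 10 μM ADP added last and followed by light transmittance. IC50 is the concentration halving the aggregation rate vs the uninhibited control, from at least two determinations.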

Homo sapiens [5] = assay: Inhibition of ADP induced platelet aggregation after administration of 10 ug/kg by gastric lavage; assay type: functional; how it was run: as §1
Canis familiaris [6] = assay: Ex vivo inhibition of platelet aggregation at 24 hr after the oral administration of 100 mg/kg in dogs; assay type: functional; conditions: Canis lupus familiaris
How it was run: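 Conscious dogs (n = 4) dosed orally with crystalline compound in gelatin capsules at 100 µg/kg. Ex vivo aggregation was read 24 h later in citrated PRP (2 × 10⁸ platelets/mL, 37 °C, light transmittance). It was expressed as percent inhibition vs the pretreatment baseline.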

Integrin alpha-V/beta-3 = Integrin alpha-V/beta-3 (Homo sapiens, UniProt P05106+P06756); assay: Inhibition of human umbilical vein endothelial cells (HUVEC) attachment to vitronectin (VN); assay type: functional, cell-based
Sequence of Integrin alpha-V/beta-3 (P05106 27-788 limits assumed): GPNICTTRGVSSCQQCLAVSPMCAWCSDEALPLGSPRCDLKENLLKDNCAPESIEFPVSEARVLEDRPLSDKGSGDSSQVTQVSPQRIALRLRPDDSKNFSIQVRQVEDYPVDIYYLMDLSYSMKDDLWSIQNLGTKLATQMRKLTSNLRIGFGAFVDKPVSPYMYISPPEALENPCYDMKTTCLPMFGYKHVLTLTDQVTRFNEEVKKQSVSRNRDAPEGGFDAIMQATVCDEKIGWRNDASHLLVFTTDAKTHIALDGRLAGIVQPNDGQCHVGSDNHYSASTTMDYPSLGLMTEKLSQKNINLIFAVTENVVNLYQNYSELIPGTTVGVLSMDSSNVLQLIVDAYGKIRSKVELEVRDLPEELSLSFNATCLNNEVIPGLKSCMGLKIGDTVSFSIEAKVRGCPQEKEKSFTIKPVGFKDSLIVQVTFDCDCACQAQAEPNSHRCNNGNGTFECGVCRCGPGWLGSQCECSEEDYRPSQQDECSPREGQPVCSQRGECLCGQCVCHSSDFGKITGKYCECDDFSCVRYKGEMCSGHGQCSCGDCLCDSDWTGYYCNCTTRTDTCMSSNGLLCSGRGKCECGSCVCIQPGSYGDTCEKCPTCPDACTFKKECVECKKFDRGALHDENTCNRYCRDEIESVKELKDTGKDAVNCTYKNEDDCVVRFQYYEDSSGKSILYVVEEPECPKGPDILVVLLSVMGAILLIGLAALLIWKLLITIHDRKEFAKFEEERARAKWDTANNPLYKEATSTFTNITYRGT
Sequence of Integrin alpha-V/beta-3 (P06756 31-889 limits assumed): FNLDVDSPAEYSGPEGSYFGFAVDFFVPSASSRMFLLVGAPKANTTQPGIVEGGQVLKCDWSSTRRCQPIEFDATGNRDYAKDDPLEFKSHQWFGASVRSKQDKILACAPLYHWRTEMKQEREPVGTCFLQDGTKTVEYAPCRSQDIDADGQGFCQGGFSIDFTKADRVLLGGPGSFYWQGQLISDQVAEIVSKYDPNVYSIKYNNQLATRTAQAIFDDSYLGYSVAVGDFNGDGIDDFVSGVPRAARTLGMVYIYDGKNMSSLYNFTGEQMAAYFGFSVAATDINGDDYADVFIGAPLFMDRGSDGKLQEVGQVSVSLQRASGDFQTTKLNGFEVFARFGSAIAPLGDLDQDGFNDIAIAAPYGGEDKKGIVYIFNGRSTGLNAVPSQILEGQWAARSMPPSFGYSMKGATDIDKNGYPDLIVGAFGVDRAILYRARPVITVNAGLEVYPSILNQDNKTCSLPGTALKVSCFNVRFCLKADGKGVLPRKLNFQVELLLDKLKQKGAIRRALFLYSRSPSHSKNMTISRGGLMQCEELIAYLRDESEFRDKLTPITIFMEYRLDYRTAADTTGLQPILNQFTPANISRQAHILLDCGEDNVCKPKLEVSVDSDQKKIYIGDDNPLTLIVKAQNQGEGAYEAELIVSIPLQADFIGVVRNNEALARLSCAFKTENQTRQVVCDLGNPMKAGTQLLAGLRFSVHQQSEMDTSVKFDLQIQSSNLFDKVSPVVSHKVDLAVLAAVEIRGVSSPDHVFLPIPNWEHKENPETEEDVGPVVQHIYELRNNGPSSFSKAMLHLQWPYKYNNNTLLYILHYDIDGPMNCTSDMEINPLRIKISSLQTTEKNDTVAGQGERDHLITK
Sequence of Integrin alpha-V/beta-3 (P06756 891-1048 limits assumed): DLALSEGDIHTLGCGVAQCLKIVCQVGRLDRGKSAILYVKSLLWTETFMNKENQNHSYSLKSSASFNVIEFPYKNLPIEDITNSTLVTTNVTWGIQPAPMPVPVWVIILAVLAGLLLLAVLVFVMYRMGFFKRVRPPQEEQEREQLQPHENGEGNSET

[7] = target: T1, Integrin alpha-IIb/beta-3; assay: Inhibition of human umbilical vein endothelial cells (HUVEC) attachment to fibrinogen (FG); assay type: functional, cell-based
Canis familiaris [8] = assay: Compound was tested for inhibition of extent of ADP-induced platelet aggregation between 1 and 15 min at 30 ug/Kg intravenous bolus in dogs; assay type: functional; conditions: Canis lupus familiaris

Row | ED50 [1] [nM] | Kd [3] [nM] | IC50 (Integrin alpha-5/beta-1) [nM] | IC50 (Homo sapiens [4]) [nM] | IC50 (Integrin alpha-V/beta-3) [nM] | IC50 [7] [nM] | Structure (SMILES) | inhibition in vivo at 0.01 mg/kg (Homo sapiens [2]) [%] | inhibition in vivo at 0.01 mg/kg (Homo sapiens [5]) [%] | inhibition in vivo at 100 mg/kg (Canis familiaris [6]) [%] | inhibition in vivo at 0.03 mg/kg (Canis familiaris [8]) [%]
1 | 46 | 680 | – | 470 | – | – | O=C(O)CCNC(=O)c1cc2n(n1)CCCN(CCC1CCNCC1)C2=O | – | – | – | –
2 | 72 | 590 | – | 250 | – | – | O=C(O)CCNC(=O)c1cc2n(n1)CCN(CCC1CCNCC1)C2=O | – | – | – | –

The next lines start with the molecule.

Row | Structure (SMILES) | ED50 [1] [nM] | Kd [3] [nM] | IC50 (Integrin alpha-5/beta-1) [nM] | IC50 (Homo sapiens [4]) [nM] | IC50 (Integrin alpha-V/beta-3) [nM] | IC50 [7] [nM] | inhibition in vivo at 0.01 mg/kg (Homo sapiens [2]) [%] | inhibition in vivo at 0.01 mg/kg (Homo sapiens [5]) [%] | inhibition in vivo at 100 mg/kg (Canis familiaris [6]) [%] | inhibition in vivo at 0.03 mg/kg (Canis familiaris [8]) [%]
3 | CCCCS(=O)(=O)N[C@@H](CNC(=O)c1cc2n(n1)CCCN(CCC1CCNCC1)C2=O)C(=O)O | 0.12 | 1.4 | – | – | – | – | 76 | – | – | –
4 | Cc1ccc(S(=O)(=O)N[C@@H](CNC(=O)c2cc3n(n2)CCCN(CCC2CCNCC2)C3=O)C(=O)O)cc1 | 0.08 | 1.1 | > 300000 | 8 | > 300000 | > 300000 | – | > 65 | > 85 | –
5 | C[C@H](CC(=O)O)NC(=O)CN1CCC[C@@H](CCC2CCNCC2)C1=O | 5 | 600 | – | – | – | – | – | – | – | > 90
6 | CCCCS(=O)(=O)N[C@@H](CNC(=O)c1cc2n(n1)CCN(CCC1CCNCC1)C2=O)C(=O)O | 0.12 | 1.8 | – | 9 | – | – | – | – | – | –
